Measured values from ChEMBL document CHEMBL1126727, “Synthesis and anticonvulsant activity of enaminones. 2. Further structure-activity correlations” (J Med Chem, 1993).

How the values were obtained:
Rattus norvegicus [1] = assay: Anticonvulsant activity reported as duration in amygdala kindled rats at 500 mg/kg (Behavioral seizure); type: functional
Rattus norvegicus [2] = assay: Anticonvulsant activity reported as duration in amygdala kindled rats at 500 mg/kg (Forelimb clonus); type: functional
Rattus norvegicus [3] = assay: Anticonvulsant activity reported as duration in amygdala kindled rats at 500 mg/kg (after discharge); type: functional
Rattus norvegicus [4] = assay: Anticonvulsant activity reported as amygdala duration in amygdala kindled rats at 500 mg/kg (after discharge); type: functional
Rattus norvegicus [5] = assay: Anticonvulsant activity tested at seizure stage in amygdala kindled rats at 500 mg/kg; type: functional
Rattus norvegicus [6] = assay: Anticonvulsant activity reported as cortex latency in amygdala kindled rats at 500 mg/kg (after discharge); type: functional
Rattus norvegicus [7] = assay: Anticonvulsant activity reported as latency in amygdala kindled rats at 500 mg/kg (Behavioral seizure); type: functional
Rattus norvegicus [8] = assay: Anticonvulsant activity reported as latency in amygdala kindled rats at 500 mg/kg (Forelimb clonus); type: functional
[9] = Toxic dose was determined after intraperitoneal administration; type: toxicity, organism-based; conditions: rat, in vivo, ip
Method in brief: (§1)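 Rats were dosed intraperitoneally, with compound given as a solution or a suspension in 0.5% methylcellulose. Neurotoxicity was scored 2.0 h after dosing in 8 animals per dose level (110–440 mg/kg). TD50 in mg/kg ip was derived from the dose–response, with a range given in parentheses.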

Rattus norvegicus [10] = species on record: Rattus norvegicus; assay: Number of animals protected from electroshock seizure / number of animals tested (8) after 0.25 hour at 3.6 mg / kg in maximal electroshock seizures (MES); type: functional
Method in brief: (§2)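 For the intraperitoneal rat screen, compound was given as a solution or a suspension in 0.5% methylcellulose. Protection against maximal electroshock seizures was tested at 0.25 h or 0.50 h after dosing, in 8 animals per dose. Results are expressed as animals protected over animals tested, and ED50 in mg/kg ip, with a range, was derived from these counts.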

Rattus norvegicus [11] = species on record: Rattus norvegicus; assay: Number of animals protected from electroshock seizure / number of animals tested (8) after 0.25 hour at 4.5 mg / kg in maximal electroshock seizures (MES); type: functional; method in brief: as §2
Rattus norvegicus [12] = species on record: Rattus norvegicus; assay: Number of animals protected from electroshock seizure / number of animals tested (8) after 0.25 hour at 7.0 mg / kg in maximal electroshock seizures (MES); type: functional; method in brief: as §2
Rattus norvegicus [13] = species on record: Rattus norvegicus; assay: (§3) Protective index (TD50 / MES ED50); type: functional
Rattus norvegicus [14] = species on record: Rattus norvegicus; assay: Number of animals exhibiting neurotoxicity / number of animals tested (8) after 2.0 hr at 110 mg / kg; type: functional; method in brief: as §1
Rattus norvegicus [15] = species on record: Rattus norvegicus; assay: Number of animals exhibiting neurotoxicity / number of animals tested (8) after 2.0 hr at 180 mg / kg; type: functional; method in brief: as §1
Rattus norvegicus [16] = species on record: Rattus norvegicus; assay: Number of animals exhibiting neurotoxicity / number of animals tested (8) after 2.0 hr at 220 mg / kg; type: functional; method in brief: as §1
Rattus norvegicus [17] = species on record: Rattus norvegicus; assay: Number of animals exhibiting neurotoxicity / number of animals tested (8) after 2.0 hr at 440 mg / kg; type: functional; method in brief: as §1
Rattus norvegicus [18] = species on record: Rattus norvegicus; assay: Number of animals protected from electroshock seizure / number of animals tested (8) after 0.25 hour at 1.2 mg / kg in maximal electroshock seizures (MES); type: functional; method in brief: as §2
Rattus norvegicus [19] = assay: Intraperitoneal (ip) toxicity tested in rats is the number of animals displaying neurotoxicity / number of animals tested (8) after 0.25 hr at 100 mg / kg; type: organism-based; set-up: dose 100 mg / kg; conditions: in vivo
Method in brief: (§4)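 Special ip screen run by the ADD Program in male Sprague-Dawley rats. Test drug was given ip at 100 mg/kg as a solution or suspension in 0.5% methylcellulose. Neurotoxicity was scored at 0.25, 0.5, 1, 2, 4, 6, 8 and 24 h after dosing. Each result is reported as number of rats showing neurotoxicity over number tested.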

Rattus norvegicus [20] = assay: Intraperitoneal (ip) toxicity tested in rats is the number of animals displaying neurotoxicity / number of animals tested (8) after 0.50 h at 100 mg / kg; type: organism-based; set-up: dose 100 mg / kg; conditions: in vivo, 0.5 h; method in brief: as §4
Rattus norvegicus [21] = assay: Intraperitoneal (ip) toxicity tested in rats is the number of animals displaying neurotoxicity / number of animals tested (8) after 1 hr at 100 mg / kg; type: organism-based; set-up: dose 100 mg / kg; conditions: in vivo; method in brief: as §4
Rattus norvegicus [22] = assay: Intraperitoneal (ip) toxicity tested in rats is the number of animals displaying neurotoxicity / number of animals tested (8) after 2 h at 100 mg / kg; type: organism-based; set-up: dose 100 mg / kg; conditions: in vivo; method in brief: as §4
Rattus norvegicus [23] = assay: Intraperitoneal (ip) toxicity tested in rats is the number of animals displaying neurotoxicity / number of animals tested (8) after 24 hr at 100 mg / kg; type: organism-based; set-up: dose 100 mg / kg; conditions: in vivo; method in brief: as §4
Rattus norvegicus [24] = assay: Intraperitoneal (ip) toxicity tested in rats is the number of animals displaying neurotoxicity / number of animals tested (8) after 4 h at 100 mg / kg; type: organism-based; set-up: dose 100 mg / kg; conditions: in vivo; method in brief: as §4
Rattus norvegicus [25] = assay: Intraperitoneal (ip) toxicity tested in rats is the number of animals displaying neurotoxicity / number of animals tested (8) after 6 hr at 100 mg / kg; type: organism-based; set-up: dose 100 mg / kg; conditions: in vivo; method in brief: as §4
[26] = Protective index expressed as TD50 / ED50; type: functional
Mus musculus [27] = assay: Toxicity observed in mice at >750 mg/kg ip; No Toxicity; conditions: in vivo
Mus musculus [28] = assay: Effective dose administered intraperitoneally in mice at 15 minutes in maximal-electroshock (MES) test; conditions: ip, 0.25 h
[29] = as §3; type: functional
Rattus norvegicus [30] = species on record: Rattus norvegicus; assay: Number of animals protected from electroshock seizure / number of animals tested (8) after 0.50 hour at 1.0 mg / kg in maximal electroshock seizures (MES); type: functional; method in brief: as §2
Rattus norvegicus [31] = species on record: Rattus norvegicus; assay: Number of animals protected from electroshock seizure / number of animals tested (8) after 0.50 hour at 2.0 mg / kg in maximal electroshock seizures (MES); type: functional; method in brief: as §2
Rattus norvegicus [32] = species on record: Rattus norvegicus; assay: Number of animals protected from electroshock seizure / number of animals tested (8) after 0.50 hour at 3.0 mg / kg in maximal electroshock seizures (MES); type: functional; method in brief: as §2
Rattus norvegicus [33] = species on record: Rattus norvegicus; assay: Number of animals protected from electroshock seizure / number of animals tested (8) after 0.50 hour at 3.5 mg / kg in maximal electroshock seizures (MES); type: functional; method in brief: as §2
Rattus norvegicus [34] = species on record: Rattus norvegicus; assay: Number of animals protected from electroshock seizure / number of animals tested (8) after 0.50 hour at 4.0 mg / kg in maximal electroshock seizures (MES); type: functional; method in brief: as §2
Rattus norvegicus [35] = species on record: Rattus norvegicus; assay: Number of animals exhibiting neurotoxicity / number of animals tested (2) after 0.25-24 h at 64 mg / kg
Rattus norvegicus [36] = species on record: Rattus norvegicus; assay: Number of animals exhibiting neurotoxicity / number of animals tested (2) after 0.25-24 hr at 8 mg / kg
Rattus norvegicus [37] = species on record: Rattus norvegicus; assay: Number of animals exhibiting neurotoxicity / number of animals tested (2) after 0.25-24 hr at 16 mg / kg
Rattus norvegicus [38] = species on record: Rattus norvegicus; assay: Number of animals exhibiting neurotoxicity / number of animals tested (2) after 0.25-24 hr at 32 mg / kg
Rattus norvegicus [39] = assay: Anticonvulsant activity reported as duration in amygdala kindled rats at 350 mg/kg (after discharge); type: functional
Rattus norvegicus [40] = assay: Intraperitoneal (ip) toxicity tested in rats is the number of animals displaying neurotoxicity / number of animals tested (8) after 24 hr at 100 mg / kg (Two testing animals died); type: organism-based; set-up: dose 100 mg / kg; conditions: in vivo; method in brief: as §4
Rattus norvegicus [41] = assay: Intraperitoneal (ip) toxicity tested in rats is the number of animals displaying neurotoxicity / number of animals tested (8) after 8 hr at 100 mg / kg; type: organism-based; set-up: dose 100 mg / kg; conditions: in vivo; method in brief: as §4
Rattus norvegicus [42] = assay: Anticonvulsant activity reported as amygdala duration in amygdala kindled rats at 350 mg/kg (after discharge); type: functional
Rattus norvegicus [43] = assay: Anticonvulsant activity reported as duration in amygdala kindled rats at 350 mg/kg (Behavioral seizure); type: functional
Rattus norvegicus [44] = assay: Anticonvulsant activity reported as duration in amygdala kindled rats at 350 mg/kg (Forelimb clonus); type: functional
Rattus norvegicus [45] = assay: Anticonvulsant activity tested at seizure stage in amygdala kindled rats at 350 mg/kg; type: functional
Rattus norvegicus [46] = assay: Anticonvulsant activity reported as cortex latency in amygdala kindled rats at 350 mg/kg (after discharge); type: functional
Rattus norvegicus [47] = assay: Anticonvulsant activity reported as latency in amygdala kindled rats at 350 mg/kg (Behavioral seizure); type: functional
Rattus norvegicus [48] = assay: Anticonvulsant activity reported as latency in amygdala kindled rats at 350 mg/kg (Forelimb clonus); type: functional
[49] = Protective index expressed as TD50 / ED50; No toxicity; type: functional
Rattus norvegicus [50] = assay: Toxicity observed in rats at >500 mg/kg po; conditions: in vivo

SMILES: COC(=O)C1C(=O)C=C(NCc2ccccc2)CC1C (stereo not given)
- Duration (Rattus norvegicus [1]): 79.5 s
- Duration (Rattus norvegicus [2]): 44.2 s
- Duration (Rattus norvegicus [3]): 78.9 s
- Duration (Rattus norvegicus [4]): 73.9 s
- Seizure stage (Rattus norvegicus [5]): 5
- Latency (Rattus norvegicus [6]): 2.8 s
- Latency (Rattus norvegicus [7]): 2.1 s
- Latency (Rattus norvegicus [8]): 9.3 s

SMILES: COC(=O)C1C(=O)C=C(Nc2ccc(Br)cc2)CC1C (stereo not given)
- TD50 [9]: 270 mg/kg
- No. of animals (Rattus norvegicus [10]): 5
- No. of animals (Rattus norvegicus [11]): 3
- No. of animals (Rattus norvegicus [12]): 7
- PI (Rattus norvegicus [13]): 67.4
- No. of animals (Rattus norvegicus [14]): 0
- No. of animals (Rattus norvegicus [15]): 2
- No. of animals (Rattus norvegicus [16]): 4
- No. of animals (Rattus norvegicus [17]): 6
- No. of animals (Rattus norvegicus [18]): 0

SMILES: CCc1ccc(NC2=CC(=O)C(C(=O)OC)C(C)C2)cc1 (stereo not given)
- Toxicity (Rattus norvegicus [19]): 1
- Toxicity (Rattus norvegicus [20]): 5
- Toxicity (Rattus norvegicus [21]): 0
- Toxicity (Rattus norvegicus [22]): 0
- Toxicity (Rattus norvegicus [23]): 0
- Toxicity (Rattus norvegicus [24]): 0
- Toxicity (Rattus norvegicus [25]): 0
- PI [26]: > 6.6
- Toxicity (Mus musculus [27]): No Toxicity
- ED50 (Mus musculus [28]): 114 mg/kg

SMILES: COC(=O)C1C(=O)C=C(Nc2ccc(C(F)(F)F)cc2)CC1C (stereo not given)
- PI [29]: > 21.7
- TD50 [9]: > 64 mg/kg
- No. of animals (Rattus norvegicus [30]): 0
- No. of animals (Rattus norvegicus [31]): 3
- No. of animals (Rattus norvegicus [32]): 3
- No. of animals (Rattus norvegicus [33]): 4
- No. of animals (Rattus norvegicus [34]): 7
- No. of animals (Rattus norvegicus [35]): 0
- No. of animals (Rattus norvegicus [36]): 0
- No. of animals (Rattus norvegicus [37]): 0
- No. of animals (Rattus norvegicus [38]): 0

SMILES: COC(=O)C1C(=O)C=C(Nc2ccc(Cl)cc2)CC1C (stereo not given)
- Duration (Rattus norvegicus [39]): 79.6 s
- Toxicity (Rattus norvegicus [19]): 0
- Toxicity (Rattus norvegicus [20]): 3
- Toxicity (Rattus norvegicus [21]): 6
- Toxicity (Rattus norvegicus [22]): 7
- Toxicity (Rattus norvegicus [40]): 2
- Toxicity (Rattus norvegicus [24]): 2
- Toxicity (Rattus norvegicus [25]): 1
- Toxicity (Rattus norvegicus [41]): 0
- Duration (Rattus norvegicus [42]): 79.8 s
- Duration (Rattus norvegicus [43]): 82.3 s
- Duration (Rattus norvegicus [44]): 45.3 s
- Seizure stage (Rattus norvegicus [45]): 5
- Latency (Rattus norvegicus [46]): 2.7 s
- Latency (Rattus norvegicus [47]): 2.1 s
- Latency (Rattus norvegicus [48]): 9.2 s

SMILES: CC1(C)CC(O)=C/C(=N\c2ccccc2)C1
- Toxicity (Rattus norvegicus [19]): 5
- Toxicity (Rattus norvegicus [20]): 7
- Toxicity (Rattus norvegicus [21]): 6
- Toxicity (Rattus norvegicus [22]): 6
- Toxicity (Rattus norvegicus [23]): 0
- Toxicity (Rattus norvegicus [24]): 3
- Toxicity (Rattus norvegicus [25]): 3
- PI [49]: > 13.7
- Toxicity (Rattus norvegicus [50]): Toxicity observed in mice at >500 mg/kg po
- ED50 (Mus musculus [28]): 36.4 mg/kg
